Screens deposited in PubChem by Johns Hopkins Ion Channel Center.
TRPC6 inhibitor – mouse TRPC6 channel inhibition; HEK293-TRPC6, membrane potential dye, ACh-evoked depolarization; active compounds read low; B-score at 10 µM; actives 1.1% (n = 310,000);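 active = B-score under library mean minus 3 SD, initial fluorescence not abnormally high, positive integrated signal ratio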;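 also: B-score derived from integrated fluorescence ratio over the kinetic read; more negative B-score means stronger inhibition of depolarization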
TRPC4 potent – TRPC4 (mouse) allosteric potentiation | actives 0.42% (n = 310,000) | Q9QUQ5 | B-score at 10 µM | HEK293 TRPC4beta/mu-opioid, DAMGO EC20, Fluo-4 Ca2+ flux; active compounds read high | AID 2227;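 active = B-score of calcium response area above 5 SD of library B-scores, with initial fluorescence ratio within 5 SD of library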
TRPC6 activator – activates the mouse TRPC6 cation channel; B-score at 10 µM; HEK293-TRPC6 membrane potential dye fluorescence; active compounds read high; actives 0.13% (n = 310,000); AID 2550;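 active = B-score of the integrated fluorescence ratio above library mean plus 3 SD, and starting fluorescence ratio within library mean plus 5 SD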;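 also: higher score means more depolarization so channel activation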
TRPC4 block – blocks the mouse TRPC4 cation channel. AID 2247. HEK293 TRPC4beta/mu-opioid, DAMGO-evoked Fluo4 calcium flux; active compounds read low. B-score at 10 µM. Q9QUQ5. actives 0.39% (n = 300,000);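 active = B-score over 3 SD under the library average, no early fluorescence shift, positive overall ratio signal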
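material = TRPC4beta/mu-opioid receptor HEK293 cell line | probe or stimulus = sequential submaximal and maximal DAMGO stimulation | compound dosing = one concentration per compound | measured by = Fluo4 Ca2+ flux fluorescence | evaluation = integrated fluorescence ratio relative to baseline, converted to per-well B score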
TRPC4 agonist – opens the mouse TRPC4 cation channel. AID 2237. HEK293 TRPC4beta/mu-opioid, Fluo4 calcium fluorescence; active compounds read high. B-score at 10 µM. actives 0.49% (n = 310,000);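 active = B-score above 5 SD of library B-scores, and initial fluorescence ratio not above library mean plus 5 SD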;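 also: positive B-score marks a calcium rise read as TRPC4 activation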
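Incubation: 45 min room-temperature Fluo4 loading, 110 s read / System: HEK293 cells stably co-expressing mouse TRPC4beta and mu-opioid receptor / Signal: Fluo4 fluorescence, kinetic / Control set: buffer (low) and maximal DAMGO (high) / Measure: integrated baseline-normalised fluorescence ratio, converted to per-well B score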
A number is an active result; . = inactive. Sampled rows, rich in hits. Any-hit rate of the full collection: about 2.3%.

SMILES	TRPC6 inhibitor	TRPC4 potent	TRPC6 activator	TRPC4 block	TRPC4 agonist
Cc1cc(C(=O)NCCCN2CCN(c3cc(Cl)ccc3C)CC2)n(-c2ccccc2)n1	.	.	.	-6	.
Cc1n[nH]c(=O)c2c(NC(=O)CSc3nn(-c4ccccc4)c(=S)s3)oc(C)c12	.	.	.	.	.
CCC(C(=O)NC1CCCCC1)n1c(SCc2cccc(C)c2)nc2ccncc21 (stereo not given)	.	.	.	.	.
Cc1cc(C(=O)NCC(c2ccco2)N(C)C)ccc1[N+](=O)[O-] (stereo not given)	.	.	.	.	71
Cc1csc(NC(=O)CS(=O)(=O)Cc2ccccc2)n1	.	.	.	.	.
CC(=O)N1c2ccc(S(=O)(=O)NCCC(=O)Nc3cccc(Cl)c3)cc2CC1C (stereo not given)	.	.	.	.	.
CCN1CCN(S(=O)(=O)c2c(C)cc(C)cc2C)CC1	.	21	.	.	.
Cc1ccc(Nc2c(N)c(=O)oc3ccccc23)cc1	.	31	.	.	.
COc1cc(CN(C)CC2CCCN(CCc3ccccc3F)C2)cc(Cl)c1OC (stereo not given)	.	.	.	-6	.
CC1CC(C)CN(CCCNC(=O)CCC(=O)N2CC(C)Oc3ccccc32)C1 (stereo not given)	.	.	.	.	53
CN(C)S(=O)(=O)c1ccc(Cl)c(C(=O)NC2CCN(Cc3ccccc3)C2)c1 (stereo not given)	.	19	.	.	.
CC1(C)CC(=O)c2sc(NC(=O)C3CC3)nc2C1	.	.	.	.	.
Cc1ccc(OCC(=O)N(Cc2ccccc2)c2c(N)n(Cc3ccccc3)c(=O)[nH]c2=O)c(C)c1	.	.	.	.	.
Cc1ccc(-c2csc3ncnc(NCCC(=O)O)c23)cc1C	.	.	.	.	.
O=C(c1cccc(C(=O)N2CCN(c3ccccc3)CC2)c1)N1CCN(c2ccccc2)CC1	.	.	.	-7	.
Cc1nc2c(C(=O)NCc3ccco3)cnn2c(C)c1Cc1ccc(F)cc1Cl	.	.	.	.	.
Cc1ccc(NC(=O)c2cccnc2C(=O)O)nc1	.	.	.	.	.
CC1CC(C)CN(CCCNC(=O)c2ccc3c(c2)N(Cc2ccccc2)C(=O)c2ccccc2S3=O)C1 (stereo not given)	.	.	.	.	85
O=C(NCCC(=O)N1CCCC1)c1ccccc1Cl	.	.	.	.	.
Clc1ccc(OCc2nn3c(C4CCCCC4)nnc3s2)cc1	.	13	.	.	.
CCCCN(CC)CCCNC(=O)c1ccc(CS(=O)(=O)c2ccccc2C)o1	.	.	.	.	68
N[C@@H](Cc1cc(I)c(Oc2ccc(O)c(I)c2)c(I)c1)C(=O)O	.	.	.	.	.
CCCCS(=O)(=O)N1CCCC(C(=O)NCC2CCCO2)C1 (stereo not given)	.	.	.	.	85
CCOCc1cn(CC(=O)c2ccc([N+](=O)[O-])cc2)c(C)nc1=N	.	.	.	.	.
O=C(O)CCc1cc(I)c(Oc2ccc(O)c(I)c2)c(I)c1	.	.	.	.	59
SMILES	TRPC6 inhibitor	TRPC4 potent	TRPC6 activator	TRPC4 block	TRPC4 agonist
CC(/C=N/n1c(-c2cccnc2)n[nH]c1=S)=C\c1ccco1	.	.	.	.	.
Cc1ccc(CNC(=O)COc2ccc(S(=O)(=O)N3CCCC3)cc2)cc1	.	.	.	.	.
O=S(=O)(c1ccc(Oc2ccc(Br)cc2)cc1)N1CCOCC1	.	17	.	.	.
CN(C)C(CNC(=O)c1ccccc1OCc1ccc(Cl)cc1)c1ccco1 (stereo not given)	.	.	.	-7	.
COc1ccccc1N1CCN(C(=O)c2ccc3c(c2)NC(=O)C(CSCc2ccccc2C)N3)CC1 (stereo not given)	-8.8	.	.	.	.
COc1ccc(/C=N/Nc2cc(C)nc(-n3nc(C)cc3C)n2)cc1	.	19	.	.	.
C=CCOc1ccc(/C=C2\SC(=S)N(NS(=O)(=O)c3ccc(C)cc3)C2=O)cc1	.	12	.	.	.
Cc1ccc(Sc2c([N+](=O)[O-])ncn2C)cc1	.	.	.	.	.
C=CCNCCCOc1ccc(Cl)cc1Br	.	16	.	.	.
O=[N+]([O-])c1cccc(/C=N/Nc2nc(NCc3ccccc3)nc(N3CCOCC3)n2)c1O	.	.	.	.	53
COc1ccc(S(=O)(=O)Nc2ccc(F)cc2F)cc1C(=O)N1CCOCC1	.	.	.	.	.
